From PubChem BioAssay
The list is not random: actives were taken first. Their share in the collection is about 1.3%.
PfGluPho inh: PfG6PD (Plasmodium falciparum) enzyme inhibition. PfGluPho enzyme, NADPH resazurin-diaphorase fluorescence. actives 0.78% (n = 350,000). inhibition, % at 20 µM. AID 504690;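 active = inhibition reaching at least a set limit at 20 µM in the primary screen, cut at about 59% in these data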;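 also: 0% = DMSO wells with substrate and 100% = DMSO wells lacking glucose-6-phosphate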
Tb hexokinase: T. brucei hexokinase 1 inhibition | recombinant TbHK1, G6PDH-coupled NADH A340 | inhibition, % at 10 µM | actives 0.11% (n = 220,000);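 active = inhibition of 50% or more in the single-dose primary screen; inactive = inhibition below 50%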
Diaph inh CS: diaphorase inhibition or chemical oxidation counter-screen. diaphorase resazurin-to-resorufin fluorescence, NADH, 16 min; bacterial (C. kluyveri) enzyme, not human. AID 1217. inhibition, % at 20 µM. actives 0.69% (n = 190,000);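 active = primary screen inhibition at 20 µM above a set limit, cut at about 50% in these data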;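 also: plate controls were DMSO with full reaction for no effect and wells lacking NADH for full effect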
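controls = No-NADH positive control and DMSO neutral control | system = Clostridium kluyveri diaphorase enzyme | timing = reaction incubation of 16 min at room temperature | signal = resorufin fluorescence 544/590 nm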
HKDC1 inhibitor: inhibitors of human hexokinase HKDC1 | Q2TB90 | recombinant HKDC1, G6PDH/diaphorase resazurin coupled fluorescence | inhibition, % at 20 µM | actives 0.16% (n = 340,000);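 active = inhibition above about 35% when tested at 20 µM, limit read from the data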;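 also: plate controls were DMSO wells with enzyme for no effect and DMSO wells lacking enzyme for full effect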
Target sequence (Q2TB90 whole entry, looked up): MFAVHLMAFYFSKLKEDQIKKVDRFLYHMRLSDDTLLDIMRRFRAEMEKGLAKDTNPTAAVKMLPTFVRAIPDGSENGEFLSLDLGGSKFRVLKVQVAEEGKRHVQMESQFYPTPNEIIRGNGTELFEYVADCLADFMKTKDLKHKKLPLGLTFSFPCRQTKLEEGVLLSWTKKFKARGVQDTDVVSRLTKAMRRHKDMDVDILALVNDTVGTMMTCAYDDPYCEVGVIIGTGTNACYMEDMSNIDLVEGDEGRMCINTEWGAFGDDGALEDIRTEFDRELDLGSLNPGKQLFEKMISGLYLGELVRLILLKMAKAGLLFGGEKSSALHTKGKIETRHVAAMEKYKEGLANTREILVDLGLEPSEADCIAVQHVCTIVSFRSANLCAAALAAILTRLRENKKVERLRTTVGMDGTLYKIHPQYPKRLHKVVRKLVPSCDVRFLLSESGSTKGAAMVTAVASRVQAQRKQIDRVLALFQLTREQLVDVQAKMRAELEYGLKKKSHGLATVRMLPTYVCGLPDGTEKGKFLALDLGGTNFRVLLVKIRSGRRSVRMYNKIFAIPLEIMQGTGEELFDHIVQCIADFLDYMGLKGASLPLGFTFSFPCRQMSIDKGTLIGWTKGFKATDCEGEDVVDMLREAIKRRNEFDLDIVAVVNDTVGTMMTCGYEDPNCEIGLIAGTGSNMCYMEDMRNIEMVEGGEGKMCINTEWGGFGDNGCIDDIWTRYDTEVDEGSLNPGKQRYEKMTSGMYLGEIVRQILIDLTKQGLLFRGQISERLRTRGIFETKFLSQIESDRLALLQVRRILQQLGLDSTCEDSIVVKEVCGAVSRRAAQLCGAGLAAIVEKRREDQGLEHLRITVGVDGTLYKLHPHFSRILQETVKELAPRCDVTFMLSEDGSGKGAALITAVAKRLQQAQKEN
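Assay system: in-house recombinant HK5 (HKDC1) enzyme. Input: HKDC1 at 5 µg/mL. Medium: Tris pH 8.0 buffer with MgCl2, Tween-20, BSA, BME. Dosing: single 20 µM dose. Schedule: 90 min reaction incubation at room temperature, dark. Signal: resazurin-to-resorufin fluorescence via G6PDH and diaphorase coupling, 525/613 nm. Controls: DMSO-enzyme wells negative, buffer-substituted wells positive.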
Diaph act CS: activates diaphorase or chemically reduces, flagging diaphorase assay artifacts | activation factor at 20 µM | Diaphorase/resazurin coupled assay, resorufin fluorescence, 16 min; active compounds read high; 1 = vehicle wells, 0 = NADH-free wells | actives 0.005% (n = 190,000) | AID 1229;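 active = diaphorase activity raised at least twofold by the compound at 20 µM; inactive = activation factor below 2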
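Material: Clostridium kluyveri diaphorase, purified enzyme; Quantity: enzyme 0.07 U/mL final; Medium: HEPES pH 7.4 buffer with MgCl2 and Tween 20; Dosing: single compound dose of 20 µM, 1% DMSO final; Schedule: 16 min reaction at room temperature; Measured by: red resorufin fluorescence at 544/590 nm excitation/emission.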
G6PDH CS: L. mesenteroides G6PDH inhibition counter-screen; actives 0.12% (n = 200,000); inhibition, % at 5 µM; AID 1020; Purified L. mesenteroides G6PDH, diaphorase/resazurin coupled fluorescence, 45 min; in the data active = inhibition above about 50%
PfG6PD confirm: confirmation of Plasmodium falciparum G6PD inhibitors. shares compounds with PfGluPho inh. recombinant PfGluPho, NADPH-diaphorase-resazurin fluorescence. inhibition, % at 20 µM. actives 34% (n = 2,400);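 active = inhibition of at least 50% at 20 µM in any single replicate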;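 also: 0% = DMSO with substrate and 100% = DMSO lacking glucose-6-phosphate substrate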
Diaphorase 10uM: diaphorase inhibition or oxidation at 10 uM NADPH | diaphorase-coupled resazurin reduction, fluorescence, NADPH 10 uM | inhibition, % at 20 µM | actives 39% (n = 820) | AID 504862 | shares compounds with PfGluPho inh;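 active = average inhibition reaching 50% or more with the compound at 20 µM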;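 also: resorufin red fluorescence formed as diaphorase reduces resazurin using NADPH; 0% = DMSO with enzyme and 100% = DMSO without enzyme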
Diaphorase 30uM: counter-screen for P. falciparum G6PD inhibitors: diaphorase inhibitors, oxidizers; shares compounds with PfGluPho inh; Diaphorase/resazurin coupled assay, resorufin fluorescence, 30 uM NADPH; inhibition, % at 20 µM; actives 29% (n = 820); AID 504863;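 active = inhibition averaging 50% or more, tested at 20 µM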;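 also: 0% = DMSO with enzyme and 100% = DMSO wells lacking diaphorase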
Starred values were filed as active, the others as inactive; · = not tested or not shown.

SMILES	PfGluPho inh	Tb hexokinase	Diaph inh CS	HKDC1 inhibitor	Diaph act CS	G6PDH CS	PfG6PD confirm	others
Nc1cnc(Nc2ccc(Br)cc2)nc1N	9	-16	·	3	·	·	·
Oc1ccc(N2CCN(Cc3ccc(OCCCN4CCCCC4)cc3)CC2)cc1	75*	-6	-10	12	1.1	10	18
CCOC(=O)Cc1ccc(NC(=O)c2cccc([N+](=O)[O-])c2)cc1	16	0	9	-8	0.9	11	·
Cc1cc(C)cc(-c2nnc(SCC(=O)NCC3CCCO3)o2)c1 (stereo not given)	-1	·	·	-1	·	·	·
Cc1ccc(S(=O)(=O)/N=C2\C=C(NS(=O)(=O)c3ccccc3)C(=O)c3ccccc32)c(C)c1	6	·	·	27	·	·	·
COc1ccc(CCNC(=O)C2CCCN(S(=O)(=O)N3CC(C)CC(C)C3)C2)cc1OC (stereo not given)	11	·	·	1	·	·	·
C=CCn1c2ccccc2c(=O)c2cc(C#CC[C@@H](C)O)ccc21	67*	·	·	10	·	·	41
Cc1cc(C)c(NC(=O)CNC(=O)COC(=O)Cc2cccs2)c(C)c1	-2	·	·	-5	·	·	·
COc1cc(C2C(C#N)=C(N)Oc3cc(O)ccc32)cc2c1OCO2 (stereo not given)	-18	-1	23	5	0.8	-1	·
COc1cccc(C(=O)/C=C2\Sc3ccccc3N2C)c1	82*	-6	1	-9	1	-3	41
O=c1c2ccccc2sn1-c1ccccc1F	122*	·	·	·	·	·	109*	Diaphorase 10uM=-8;Diaphorase 30uM=8
COC(=O)c1cc(Nc2cc(C)c3c(O)cccc3n2)cc(C(=O)OC)c1	2	3	·	2	·	·	·
COCCN1C=C2C(=O)C(C)(OC(=O)CCc3ccccc3)C(=O)C=C2C=C1c1ccc(C#N)cc1 (stereo not given)	62*	-26	·	25	·	·	22
COC(=O)CCC(=O)OC1(C)C(=O)C2=CN(CCCOC(C)C)C(c3ccc(OC)cc3)=CC2=C(Br)C1=O (stereo not given)	82*	-34	·	28	·	·	38
CCCCCCNC(=O)O[C@H]1Cn2c(=O)n(CCCCCC)c(=O)n2[C@@H]2CN(S(=O)(=O)c3ccc(C)cc3)C[C@]12O	71*	·	·	·	·	·	-14
COc1ccc(-c2nc3ccc([N+](=O)[O-])cc3[nH]2)cc1	110*	-18	12	-4	0.9	15	46
CN(C(=O)c1cccc(NC(=O)Cc2ccc(NC(=O)C3CCN(S(=O)(=O)c4cccc([N+](=O)[O-])c4)CC3)cc2)c1)C1CC1	13	·	·	-1	·	·	·
O=C(Nc1nnc(S(=O)(=O)N2CCOCC2)s1)c1ccccc1Br	14	·	·	-2	·	·	·
COc1ccc(OC2C(=O)N(c3ccc(C)c(C)c3)C2c2ccc(OC)c(OC)c2)cc1 (stereo not given)	97*	-2	22	1	0.8	-20	28
CC(C)CCNC(=O)C(c1cccnc1)N(CCc1ccccc1)C(=O)Cn1nnc2ccccc21 (stereo not given)	-9	3	5	-6	0.9	1	·
COc1cc(C(=O)Nc2nc(C)c(Cc3ccc4c(c3)OCO4)s2)cc(OC)c1OC	62*	-8	16	-6	0.8	4	34
CC(Sc1nnnn1C)C(=O)Nc1ncc(Cl)cc1Cl (stereo not given)	-4	·	·	-6	·	·	·
CN(C)S(=O)(=O)c1cccc(NC(=O)c2cccc(S(=O)(=O)N3CCCCCC3)c2)c1	4	·	·	2	·	·	·
O=C(c1ccc(Cl)cc1)c1ccccc1C(=O)N1CCOCC1	63*	5	-6	-9	1.1	17	11
O=C1C=C(Nc2ccccc2)C(=O)c2ccccc21	-6	-3	18	12	0.8	25	·
SMILES	PfGluPho inh	Tb hexokinase	Diaph inh CS	HKDC1 inhibitor	Diaph act CS	G6PDH CS	PfG6PD confirm	others
COc1cccc(CC2CC(=O)N(c3ccc4c(C)cc(=O)oc4c3)C2=O)c1 (stereo not given)	-9	-6	10	1	0.9	12	·
CC(C)Nc1ccc(Nc2ccnc3cc4ccccc4cc23)cc1	65*	-15	·	3	·	·	19
CCCNC(C)C(=O)Nc1c(C)csc1C(=O)OC (stereo not given)	3	·	·	0	·	·	·
O=c1cc(-c2ccccc2)[nH]n1-c1ccccc1	-6	·	·	4	·	·	·
COC(=O)CCC(=O)OC1(C)C(=O)C2=CN(CC(C)C)C(c3ccc(OC)cc3)=CC2=C(Br)C1=O (stereo not given)	·	-28	·	·	·	·	·
CCN(CC)C(=O)C1=C(C)N(Cc2ccccc2)C(=O)C(CC(=O)NCCc2ccccn2)C1 (stereo not given)	9	·	·	·	·	·	·
COc1ccccc1N1CCN(/N=C/c2ccc(O)c(O)c2)CC1	59*	-20	70*	10	0.3	38	46
COC(=O)C1=C(C)N(CCCC(=O)O)C(=O)NC1c1cc2c(cc1[N+](=O)[O-])OCO2 (stereo not given)	17	5	38	4	0.6	17	·
O=C(CCC(=O)Nc1ccc(F)cc1)N/N=C/c1cccc(Br)c1	113*	·	·	6	·	·	75*	Diaphorase 10uM=66*;Diaphorase 30uM=59*
COc1ccc(Nc2cc(C)c3c(O)cccc3n2)cc1	120*	-17	·	8	·	·	56*	Diaphorase 10uM=19;Diaphorase 30uM=43
COC(=O)CCC(=O)OC1(C)C(=O)C2=CN(Cc3ccc(OC)cc3)C(c3ccc(OC)cc3)=CC2=C(Br)C1=O (stereo not given)	54	·	·	32	·	·	·
COc1ccc2c(c1)c(C(=O)N/N=C/c1cccc(Br)c1)c(C)n2C	115*	-47	·	9	·	·	87*	Diaphorase 10uM=88*;Diaphorase 30uM=65*
CN=c1sc(C(=O)Nc2ccccc2)c(C)n1C	1	-5	-7	-10	1.1	3	·
Cc1cc(C(F)F)n2ncc(C(=O)NCCc3ccccc3Cl)c2n1	27	-9	26	31	0.7	-1	·
CCN(CC)c1ccc(N=C2C=CC(=O)C=C2NC(C)=O)cc1	121*	·	·	11	·	·	99*	Diaphorase 10uM=95*;Diaphorase 30uM=98*
CCN1CCN(C(=S)c2ccc(Cl)c(Cl)c2)CC1	59*	-10	10	-2	0.9	-5	55*	Diaphorase 10uM=24;Diaphorase 30uM=-16
O=C(Nc1ccc(N2CCN(C(=O)c3ccco3)CC2)c(Cl)c1)c1cc2ccccc2o1	90*	-3	20	2	0.8	4	43*	Diaphorase 10uM=47;Diaphorase 30uM=44
C/C(=N\NC(=O)c1ccc([N+](=O)[O-])cc1)c1c(O)cc(C)oc1=O	-14	-14	12	-7	0.9	1	·
Cc1c(Cl)cccc1NC(=O)C1Cc2ccccc2CN1C(=O)c1ccccc1 (stereo not given)	81*	-7	7	8	0.9	-10	36
Cc1c(/C=C(\C#N)C(=O)NCc2ccccc2)cc(C#N)n1C	-1	·	·	-4	·	·	·
Cc1nn(C)c(C)c1NC(=S)Nc1ccc(S(=O)(=O)Nc2ncccn2)cc1	5	·	·	-3	·	·	·
CCc1cc(N2CCOCC2)cc2c1[nH]c1ccccc12	67*	-7	53*	6	0.5	29	45
Cn1cc(S(=O)(=O)CC(=O)Nc2ccc(Br)cc2)c2ccccc21	87*	4	17	2	0.8	10	39
